SENP7 inh: SENP7 protease inhibitors, primary screen, biochemical, luminescence, uHTS; recombinant SENP7, Z-RLRGG-aminoluciferin luminescence, 40 min; inhibition, % at 5 µM; 1.5% of 330,000 active; AID 434973, 2010;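 active = inhibition above about 50% at the single test dose, limit read from the data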;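 note: plate controls were DMSO with enzyme for no effect and no enzyme buffer wells for full effect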
SENP8 block-1: SENP8 protease inhibitors, primary screen, biochemical, luminescence | inhibition, % at 10 µM | 1.2% of 330,000 active | purified SENP8, Z-RLRGG-aminoluciferin cleavage; in the data active = inhibition above about 50%
NRP1-CendR mod: modulators of CendR peptide binding to NRP-1, primary screen, biochemical, fluorescence polarization, uHTS; Neuropilin-1 (Homo sapiens), O14786; FAM-RPARPAR peptide binding to NRP-1; inhibition, % at 25 µM; 0.85% of 360,000 active;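 active = inhibition or corrected inhibition above about 18%, plus a signal ratio from 0.5 to 1.5, limit read from the data, passing the limit was not always enough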
SENP1 FRET inh: human SENP1 catalytic domain inhibitors, primary screen, biochemical, FRET, uHTS | 0.21% of 360,000 active | recombinant SENP1 catalytic domain, CyPet-SUMO1-YPet FRET cleavage | inhibition, % at 10 µM | AID 624204, 2012;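 active = inhibition at least 30% at 10 µM, raw YFP signal under a set limit, fluorescence ratio 0.5 to 1.5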;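 note: 0% = enzyme with DMSO and 100% = no enzyme wells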
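Test system: recombinant human SENP1 catalytic domain, His6-tagged / Medium: pH 8 Tris buffer with EDTA, NaCl, BME, BSA, NP40, catalase / Also added: SUMO1 FRET substrate flanked by Cypet and Ypet, 25 nM / Times: 50 min reaction at room temperature / Signal: FRET, CFP and YFP emission / Control set: no-enzyme low control and enzyme-plus-DMSO high control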
SENP8 block-2: human SENP8 protease inhibitors, primary screen, biochemical, fluorescence, Nedd8 protein substrate, uHTS | inhibition, % at 20 µM | Sentrin-specific protease 8 (Homo sapiens), Q96LD8 | recombinant SENP8 | 0.64% of 360,000 active | AID 602440, 2012; in the data active = inhibition mostly above about 40%, no sharp cut-off; inactive = mostly below about 27%
SENP6 block: SENP6 protease inhibitors, primary screen, biochemical, luminescence, uHTS. Sentrin-specific protease 6 (Homo sapiens), Q9GZR1. Recombinant SENP6 catalytic domain, aminoluciferin luminescence. inhibition, % at 10 µM. 1.8% of 330,000 active;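 active = inhibition above about 50% at the single tested dose, limit read from the data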;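 note: plate controls were DMSO wells with enzyme for no effect and DMSO wells lacking enzyme for full effect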
Target sequence (Q9GZR1 628-1112 limits assumed): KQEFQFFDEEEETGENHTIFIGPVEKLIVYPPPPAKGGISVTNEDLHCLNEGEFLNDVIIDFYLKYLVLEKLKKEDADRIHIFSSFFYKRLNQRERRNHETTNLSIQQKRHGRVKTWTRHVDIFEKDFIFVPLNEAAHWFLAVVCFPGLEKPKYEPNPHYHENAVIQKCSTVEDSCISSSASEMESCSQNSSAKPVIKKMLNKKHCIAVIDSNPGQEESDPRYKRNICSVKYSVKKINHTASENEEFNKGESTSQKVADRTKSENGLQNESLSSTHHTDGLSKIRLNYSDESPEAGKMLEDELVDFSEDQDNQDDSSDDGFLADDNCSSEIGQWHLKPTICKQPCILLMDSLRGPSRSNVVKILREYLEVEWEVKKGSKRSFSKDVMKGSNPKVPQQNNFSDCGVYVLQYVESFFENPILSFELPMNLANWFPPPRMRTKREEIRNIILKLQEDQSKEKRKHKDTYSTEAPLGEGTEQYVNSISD
SENP8 inh conf: human SENP8 protease inhibitors, confirmation, biochemical, Nedd8 protein substrate, single concentration | shares compounds with SENP8 block-2 | purified SENP8, Nedd8-AMC/pro-Nedd8 cleavage fluorescence, 30 min | inhibition, % at 25 µM | 15% of 1,400 active; in the data active = inhibition mostly above about 39%, no sharp cut-off; inactive = mostly below about 34%
Active calls of the source: *; i = inactive; · = no result shown. Sampled rows, rich in hits. Any-hit rate of the full collection: about 3.3%.

SMILES | SENP7 inh | SENP8 block-1 | NRP1-CendR mod | SENP1 FRET inh | SENP8 block-2 | SENP6 block | SENP8 inh conf
O=C(Nc1ccccc1)Nc1cccc(C(F)(F)F)c1 | 9 | -9 | 3 | -1 | 1 | 5 | ·
COc1ccc(/C=N/Nc2nc(C)c([N+](=O)[O-])c(N(C)c3ccccc3)n2)cc1OC | 2 | 5 | 28* | 0 | 53* | -10 | 6
COc1ccc(F)cc1-c1cc(C(=O)N2CCc3ccccc3C2)[nH]n1 | · | · | 9 | -1 | 9 | · | ·
O=C(NCc1ccccc1)c1cc(C2COCCN2C(=O)c2ccc3c(c2)CCO3)on1 (configuration not stated) | · | · | -1 | 1 | 8 | · | ·
CCOc1ccccc1NC(=O)Nc1ccccn1 | 4 | 0 | 1 | 1 | 22 | -15 | ·
O=C(COC(=O)/C=C/c1ccccc1Cl)NC1CC1 | · | · | -14 | 1 | 1 | · | ·
COC(=O)c1ccc2c(c1)C(=O)/C(=C/c1ccc(O)cc1)O2 | · | · | -53 | -26 | -300 | · | ·
CN(Cc1cn(-c2ccccc2)nc1-c1ccc(F)cc1)C(=O)CCC(=O)O | 5 | 7 | 9 | -1 | 25 | 10 | ·
Clc1nssc1=Nc1ccc(Br)cc1 | · | · | 9 | 1 | 44* | · | 12
CC1=CC(C)(C)N(S(=O)(=O)c2ccc(C)cc2)c2ccc(C)cc21 | 5 | 6 | 4 | 3 | 16 | -9 | ·
CCOC(=O)c1c(-c2cccc([N+](=O)[O-])c2)csc1NC(=O)CCCOc1ccccc1OC | · | · | 33* | 1 | 45* | · | 26
NC(=O)c1cc([N+](=O)[O-])ccc1NCc1cccc2ccccc12 | -8 | 2 | 11 | -4 | 15 | -7 | ·
C[C@H](CO)N1C[C@H](C)[C@@H](CN(C)C(=O)Nc2ccccc2F)OCc2cnnn2CCCC1=O | · | · | 12 | 1 | 1 | · | ·
CC(C)C[C@H](NC(=O)N1CC(=O)Nc2ccccc21)C(=O)N[C@H](Cc1c[nH]c2ccccc12)C(=O)O | 7 | -11 | 1 | -1 | 51* | 0 | 5
CN1CCN(C2=C(Cl)C(=O)N(C3CCCCC3)C2=O)CC1 | 5 | 5 | -4 | 16 | 41* | 7 | 5
COc1cccc(C(=O)NCCCNC(=O)c2ccccn2)c1 | -2 | 2 | 13 | 0 | 4 | 9 | ·
CCSc1ncc(Cl)c(C(=O)Nc2ccccc2Cl)n1 | 9 | -5 | 8 | 2 | 12 | -27 | ·
CCCc1ccc(C(=O)NNc2ccc(F)cc2)cc1 | 10 | -14 | -8 | 1 | 47* | -10 | 8
CCOC(=O)CN1C(=O)S/C(=C/c2ccc(O)c([N+](=O)[O-])c2)C1=O | 4 | -16 | 0 | 4 | 48* | -9 | 6
O=C1NC[C@H](Cc2ccc(O)cc2)N(C[C@@H]2CCCN2C[C@H](Cc2ccc(O)cc2)N2C[C@H](Cc3ccccc3)N(CCc3ccccc3)C(=O)C2=O)C1=O | · | · | -7 | 4 | 12 | · | ·
Cc1cccc(/C=c2\s/c(=C\C(=O)C(C)(C)C)[nH]c2=O)c1 | 3 | -4 | -2 | -7 | -4 | 9 | ·
COc1ccc(NC(=O)C2CC(=O)N/C(=N/NC(=O)c3ccc(Cl)cc3)S2)cc1 (configuration not stated) | 12 | -2 | -1 | 2 | 40* | 7 | 9
Cc1c(N=C2N=C(NC(=O)c3cccs3)c3ccccc32)c(=O)n(-c2ccccc2)n1C | 4 | 8 | -97 | 5 | 60* | 1 | 17
COc1ccccc1CNC(=O)[C@H](C)NC(=O)C1CCN(C(=O)[C@@H](N)C(C)C)CC1 | -2 | -6 | -10 | 2 | 48* | -13 | 10
CC1(OC(=O)c2ccc(Cl)nc2)C(=O)C=C2C=C3CCCN3C=C2C1=O (configuration not stated) | 7 | 7 | 51* | -27 | 65* | 14 | 44*
SMILES | SENP7 inh | SENP8 block-1 | NRP1-CendR mod | SENP1 FRET inh | SENP8 block-2 | SENP6 block | SENP8 inh conf
COC(=O)c1sc(NC(=O)c2ccc([N+](=O)[O-])o2)c(C#N)c1C | 11 | -1 | -2 | -2 | 42* | 3 | 12
O=[N+]([O-])c1nn(-c2ccc3c(c2)OCCO3)n(O)c1=NC1CCCCC1 | 4 | 3 | 6 | 4 | 26 | 28 | ·
Cc1ccc(S(=O)(=O)N[C@H](C(=O)N2CCC(C(=O)N[C@H](C(=O)O)c3ccccc3)CC2)C(C)C)cc1 | 7 | -6 | -1 | 2 | 48* | -7 | 11
CSc1nncc(/C(C)=N\Nc2cccc(C)c2)n1 | 7 | 6 | 10 | 4 | 46* | -6 | 16
CC1CCN(c2ccc(NC(=S)NC(=O)c3ccco3)cc2)CC1 | -8 | -6 | 10 | 3 | 42* | -17 | 12
c1ccc(-c2noc(-c3ccno3)n2)nc1 | 7 | -5 | 5 | 0 | 29 | -17 | ·
CCc1nc2c(OCC=C(C)C)cccn2c1N(C)C(=O)c1ccccc1F | · | · | -8 | -4 | 41* | · | 15
Nc1nc2ccc(-c3nc4ccccc4o3)cc2s1 | 35 | 37 | -6 | -25 | i | 50 | ·
O=C1CSC(c2c(F)cccc2Cl)N1c1cccc(F)c1 (configuration not stated) | 3 | 10 | 14 | 0 | 44* | 4 | 11
CC1=NN(c2ccc(Cl)c(C(=O)O)c2)C(=O)C1 | 17 | 3 | -29 | 3 | 70* | 11 | 17
CCC1=NN(C(=O)c2ccc([N+](=O)[O-])cc2)C(O)(c2ccccc2)C1 (configuration not stated) | 3 | 8 | 7 | 6 | 50* | 4 | 17
O=C(O)COc1ccc2oc3c(c2c1)CCCC3 | -3 | 8 | -7 | 1 | 9 | 19 | ·
CCOC1CCCc2oc(-c3ccsc3)c(-c3cnc(OC)nc3)c21 (configuration not stated) | · | · | -1 | -12 | -397 | · | ·
COC(=O)CCCC1=CC2=CC(=O)C(C)(OC(=O)c3cccs3)C(=O)C2=CN1C1CC1 (configuration not stated) | 8 | 14 | 15 | -14 | 41* | 22 | 63*
O=C(Nc1ccc(C(=O)N2CCCCC2)cc1)C1CC1 | · | · | 8 | 1 | 12 | · | ·
COc1ccc(-c2csc(CCn3nc(C)cc3C)n2)cc1 | 7 | -1 | -8 | -1 | -12 | -1 | ·

Source: PubChem BioAssay (Sanford-Burnham Center for Chemical Genomics)
